Legend:
Listeria monocytogenes [1] = assay: Antimicrobial activity against Listeria monocytogenes ATCC 19111 assessed as growth inhibition rate at 16.8 mg/l after 72 hr by spectrophotometry; format: functional; conditions: ATCC 19111, 72 h, read-out: GI
Procedure, shortened: (§1)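 L. monocytogenes was grown at 30 °C in tryptic soy broth, subcultured for 18 h, and exposed to pure volatile compounds (>95% purity). Growth was followed by Bioscreen C optical density every 24 h for 72 h against a 10% Tween 80 control.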

Staphylococcus aureus [2] = assay: Antimicrobial activity against Staphylococcus aureus ATCC 25923 assessed as growth inhibition rate at 16.8 mg/l after 72 hr by spectrophotometry; format: functional; conditions: ATCC 25923, 72 h, read-out: GI
Vibrio parahaemolyticus [3] = assay: Antimicrobial activity against Vibrio parahaemolyticus ATCC 33844 assessed as growth inhibition rate at 16.8 mg/l after 72 hr by spectrophotometry; format: functional; conditions: ATCC 33844, 72 h, read-out: GI
Escherichia coli [4] = assay: Antimicrobial activity against Escherichia coli O157:H7 ATCC 43894 assessed as growth inhibition rate at 16.8 mg/l after 72 hr by spectrophotometry; format: functional; conditions: O157:H7 ATCC 43894, 72 h, read-out: GI
Salmonella typhimurium [5] = assay: Antimicrobial activity against Salmonella enterica subsp. enterica serovar Typhimurium ATCC 14028 assessed as growth inhibition rate at 16.8 mg/l after 72 hr by spectrophotometry; format: functional; conditions: ATCC 14028, 72 h, read-out: GI
Procedure, shortened: (§2)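 Salmonella Typhimurium ATCC 14028 grown in nutrient broth at 30 °C, precultured 24 h, then subcultured 1:100 for 18 h before testing. Single volatile compounds (>95% pure) were added. OD was read every 24 h over 72 h in a Bioscreen C, with 10% Tween 80 as the comparison control.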

Bacillus cereus [6] = assay: Antimicrobial activity against Bacillus cereus ATCC 11778 assessed as growth inhibition rate at 16.8 mg/l after 72 hr by spectrophotometry; format: functional; conditions: ATCC 11778, 72 h, read-out: GI
Procedure, shortened: (§3)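 Pure volatile compounds (purity >95%; one at 90%) were tested against B. cereus ATCC 11778. The strain was grown at 30 °C in nutrient broth for 24 h, then subcultured for 18 h. Optical density was read in a Bioscreen C every 24 h for 72 h, with 10% Tween 80 as the control.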

Listeria monocytogenes [7] = assay: Antimicrobial activity against Listeria monocytogenes ATCC 19111 assessed as growth inhibition rate at 2.36 mg/l after 72 hr by spectrophotometry; format: functional; conditions: ATCC 19111, 72 h, read-out: GI; procedure, shortened: as §1
Staphylococcus aureus [8] = assay: Antimicrobial activity against Staphylococcus aureus ATCC 25923 assessed as growth inhibition rate at 2.36 mg/l after 72 hr by spectrophotometry; format: functional; conditions: ATCC 25923, 72 h, read-out: GI
Vibrio parahaemolyticus [9] = assay: Antimicrobial activity against Vibrio parahaemolyticus ATCC 33844 assessed as growth inhibition rate at 2.36 mg/l after 72 hr by spectrophotometry; format: functional; conditions: ATCC 33844, 72 h, read-out: GI
Escherichia coli [10] = assay: Antimicrobial activity against Escherichia coli O157:H7 ATCC 43894 assessed as growth inhibition rate at 2.36 mg/l after 72 hr by spectrophotometry; format: functional; conditions: O157:H7 ATCC 43894, 72 h, read-out: GI
Bacillus cereus [11] = assay: Antimicrobial activity against Bacillus cereus ATCC 11778 assessed as growth inhibition rate at 2.36 mg/l after 72 hr by spectrophotometry; format: functional; conditions: ATCC 11778, 72 h, read-out: GI; procedure, shortened: as §3
Salmonella typhimurium [12] = assay: Antimicrobial activity against Salmonella enterica subsp. enterica serovar Typhimurium ATCC 14028 assessed as growth inhibition rate at 2.36 mg/l after 72 hr by spectrophotometry; format: functional; conditions: ATCC 14028, 72 h, read-out: GI; procedure, shortened: as §2
Listeria monocytogenes [13] = assay: Antimicrobial activity against Listeria monocytogenes ATCC 19111 assessed as growth inhibition rate at 1.84 mg/l after 72 hr by spectrophotometry; format: functional; conditions: ATCC 19111, 72 h, read-out: GI; procedure, shortened: as §1
Vibrio parahaemolyticus [14] = assay: Antimicrobial activity against Vibrio parahaemolyticus ATCC 33844 assessed as growth inhibition rate at 1.84 mg/l after 72 hr by spectrophotometry; format: functional; conditions: ATCC 33844, 72 h, read-out: GI
Escherichia coli [15] = assay: Antimicrobial activity against Escherichia coli O157:H7 ATCC 43894 assessed as growth inhibition rate at 1.84 mg/l after 72 hr by spectrophotometry; format: functional; conditions: O157:H7 ATCC 43894, 72 h, read-out: GI
Salmonella typhimurium [16] = assay: Antimicrobial activity against Salmonella enterica subsp. enterica serovar Typhimurium ATCC 14028 assessed as growth inhibition rate at 1.84 mg/l after 72 hr by spectrophotometry; format: functional; conditions: ATCC 14028, 72 h, read-out: GI; procedure, shortened: as §2
Bacillus cereus [17] = assay: Antimicrobial activity against Bacillus cereus ATCC 11778 assessed as growth inhibition rate at 1.84 mg/l after 72 hr by spectrophotometry; format: functional; conditions: ATCC 11778, 72 h, read-out: GI; procedure, shortened: as §3
Staphylococcus aureus [18] = assay: Antimicrobial activity against Staphylococcus aureus ATCC 25923 assessed as growth inhibition rate at 1.84 mg/l after 72 hr by spectrophotometry; format: functional; conditions: ATCC 25923, 72 h, read-out: GI
Listeria monocytogenes [19] = assay: microbe, parasite or virus in culture; conditions: ATCC 19111, 72 h, read-out: GI
Staphylococcus aureus [20] = assay: microbe, parasite or virus in culture; conditions: ATCC 25923, 72 h, read-out: GI
Vibrio parahaemolyticus [21] = assay: microbe, parasite or virus in culture; conditions: ATCC 33844, 72 h, read-out: GI
Escherichia coli [22] = assay: microbe, parasite or virus in culture; conditions: O157:H7 ATCC 43894, 72 h, read-out: GI
Salmonella typhimurium [23] = assay: microbe, parasite or virus in culture; conditions: Salmonella enterica, ATCC 14028, 72 h, read-out: GI
Bacillus cereus [24] = assay: microbe, parasite or virus in culture; conditions: ATCC 11778, 72 h, read-out: GI
Listeria monocytogenes [25] = assay: Antimicrobial activity against Listeria monocytogenes ATCC 19111 assessed as growth inhibition rate at 1.96 mg/l after 72 hr by spectrophotometry; format: functional; conditions: ATCC 19111, 72 h, read-out: GI
Procedure, shortened: (§4)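 Authentic volatiles (>95% purity; 2,4-heptadienal 90%) tested against 18 h subcultures. Growth media: E. coli O157:H7 and S. aureus in tryptic soy broth at 37 °C; L. monocytogenes in tryptic soy broth at 30 °C; V. parahaemolyticus in tryptic soy broth + 3% NaCl at 37 °C; S. typhimurium in nutrient broth at 30 °C. Bioscreen C OD every 24 h for 72 h versus 10% Tween 80 control.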

Staphylococcus aureus [26] = assay: Antimicrobial activity against Staphylococcus aureus ATCC 25923 assessed as growth inhibition rate at 1.96 mg/l after 72 hr by spectrophotometry; format: functional; conditions: ATCC 25923, 72 h, read-out: GI; procedure, shortened: as §4
Vibrio parahaemolyticus [27] = assay: Antimicrobial activity against Vibrio parahaemolyticus ATCC 33844 assessed as growth inhibition rate at 1.96 mg/l after 72 hr by spectrophotometry; format: functional; conditions: ATCC 33844, 72 h, read-out: GI; procedure, shortened: as §4
Escherichia coli [28] = assay: Antimicrobial activity against Escherichia coli O157:H7 ATCC 43894 assessed as growth inhibition rate at 1.96 mg/l after 72 hr by spectrophotometry; format: functional; conditions: O157:H7 ATCC 43894, 72 h, read-out: GI
Bacillus cereus [29] = assay: Antimicrobial activity against Bacillus cereus ATCC 11778 assessed as growth inhibition rate at 1.96 mg/l after 72 hr by spectrophotometry; format: functional; conditions: ATCC 11778, 72 h, read-out: GI
Procedure, shortened: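 Pure volatile compounds (>95% purity; 2,4-heptadienal 90%) identified in the leaf extract were tested against B. cereus ATCC 11778 in nutrient broth at 30 °C. The inoculum was grown 24 h, then subcultured (0.1 mL into 9.9 mL) for 18 h. Optical density was read in a Bioscreen C every 24 h for 72 h against a 10% Tween 80 control.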

Structure (SMILES): CCCCCC=O [HEXANAL]
- inhibition of growth at 16.8 µg/mL (Listeria monocytogenes [1]): 14.4%
- inhibition of growth at 16.8 µg/mL (Staphylococcus aureus [2]): 11.3%
- inhibition of growth at 16.8 µg/mL (Vibrio parahaemolyticus [3]): 57.8%
- inhibition of growth at 16.8 µg/mL (Escherichia coli [4]): 41.5%
- inhibition of growth at 16.8 µg/mL (Salmonella typhimurium [5]): 39.1%
- inhibition of growth at 16.8 µg/mL (Bacillus cereus [6]): 19.3%

Structure (SMILES): CCCCC=O [PENTANAL]
- inhibition of growth at 2.36 µg/mL (Listeria monocytogenes [7]): 0%
- inhibition of growth at 2.36 µg/mL (Staphylococcus aureus [8]): 6.3%
- inhibition of growth at 2.36 µg/mL (Vibrio parahaemolyticus [9]): 0%
- inhibition of growth at 2.36 µg/mL (Escherichia coli [10]): 0%
- inhibition of growth at 2.36 µg/mL (Bacillus cereus [11]): 11.3%
- inhibition of growth at 2.36 µg/mL (Salmonella typhimurium [12]): 4.2%

Structure (SMILES): CC/C=C/C=O [PENTENAL]
- inhibition of growth at 1.84 µg/mL (Listeria monocytogenes [13]): 16.9%
- inhibition of growth at 1.84 µg/mL (Vibrio parahaemolyticus [14]): 40.7%
- inhibition of growth at 1.84 µg/mL (Escherichia coli [15]): 11%
- inhibition of growth at 1.84 µg/mL (Salmonella typhimurium [16]): 39.6%
- inhibition of growth at 1.84 µg/mL (Bacillus cereus [17]): 27.4%
- inhibition of growth at 1.84 µg/mL (Staphylococcus aureus [18]): 12.2%

Structure (SMILES): CCCO [PROPANOL]
- inhibition of growth at 1.76 µg/mL (Listeria monocytogenes [19]): 0%
- inhibition of growth at 1.76 µg/mL (Staphylococcus aureus [20]): 6.1%
- inhibition of growth at 1.76 µg/mL (Vibrio parahaemolyticus [21]): 0%
- inhibition of growth at 1.76 µg/mL (Escherichia coli [22]): 0%
- inhibition of growth at 1.76 µg/mL (Salmonella typhimurium [23]): 2.6%
- inhibition of growth at 1.76 µg/mL (Bacillus cereus [24]): 0%

Structure (SMILES): Cc1ccccc1 [TOLUENE]
- inhibition of growth at 1.96 µg/mL (Listeria monocytogenes [25]): 0%
- inhibition of growth at 1.96 µg/mL (Staphylococcus aureus [26]): 1.8%
- inhibition of growth at 1.96 µg/mL (Vibrio parahaemolyticus [27]): 1.6%
- inhibition of growth at 1.96 µg/mL (Escherichia coli [28]): 0%
- inhibition of growth at 1.96 µg/mL (Bacillus cereus [29]): 0%

Source: ChEMBL document CHEMBL3046951, “Volatile constituents from the leaves of Callicarpa japonica Thunb. and their antibacterial activities” (2004)
